Series [1] concerns Nucleic Acid. Put plainly: Induction of Escherichia coli pUC18 DNA condensation assessed as retardation of DNA migration at 500 uM after 1 hr by agarose gel electrophoresis. The series is classed as nucleic-acid assay. The method, boiled down: (§1)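 Supercoiled pUC18 plasmid treated with conjugate in Tris–HCl (50 mM, pH 7.4), then incubated 1 h at 37 °C. Agarose gel electrophoresis compared with a DNA-alone lane. Retardation was judged by loss of supercoiled DNA migration.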

The test system of series [2] is Nucleic Acid. Put plainly: Binding affinity to calf thymus DNA assessed as fluorescence quenching after 1 min by ethidium bromide displacement assay. The series is classed as nucleic-acid assay. The note with it: Bos taurus. The method, boiled down: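 Calf thymus DNA (100 μM) pretreated with ethidium bromide (10 μM), then conjugate added. Tris buffer (50 mM, pH 7.4), room temperature. Incubated 1 min before reading fluorescence, excitation 537 nm. Apparent binding constant (K_app) derived from the quenching curve.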

Series [3] in a line: Cytotoxicity against human HepG2 cells assessed as cell viability at 250 uM after 24 hrs by MTT assay. The following applies: read-out: Activity. Format: cell-based. The method, boiled down:
(§2)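 MTT assay. HepG2 grown in DMEM with 15% FBS, T98G in MEM with 10% FBS, 37 °C, 5% CO2. Cells seeded at 5 × 10⁵ per well and cultured 24 h, then exposed to compound for 24 h. MTT (5 mg/mL stock) added for 4 h, formazan dissolved in DMSO, absorbance read at 490 nm. Viability taken relative to controls from four parallel tests.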
(Tetrazolium dyes change colour on reduction, which living cells bring about.)

Series [4] deals with Nucleic Acid. The series can be described thus: Induction of Escherichia coli pUC18 condensation assessed as retardation of DNA migration at 150 uM after 1 hr by agarose gel electrophoresis in presence of 50 to 400 mM NaCl. The series is classed as nucleic-acid assay.
The subject of series [5] is Nucleic Acid. The series can be described thus: Induction of Escherichia coli pUC18 condensation assessed as hydrodynamic diameters of DNA nanoparticles at 50 to 250 uM after 5 mins by dynamic laser light scattering analysis. Format: nucleic-acid assay. The method, boiled down:
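pUC18 DNA at 9 μg/mL in Tris buffer (50 mM, pH 7.4) with conjugate, left 5 min at room temperature. Dynamic light scattering at 90° and 25 °C. Ten runs per solution, averaged and reported as mean ± S.D.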

Series [6] relates to Nucleic Acid. The series can be described thus: Induction of Escherichia coli pUC18 condensation assessed as retardation of DNA migration at 250 uM after 1 hr by agarose gel electrophoresis. The series is classed as nucleic-acid assay. A digest of the protocol:
as §1

The test system of series [7] is Nucleic Acid. Put plainly: Induction of Escherichia coli pUC18 condensation assessed as diameters of DNA nanoparticles at 250 uM after 1 hr by atomic force microscopy. The series is classed as nucleic-acid assay. The method, boiled down:
(§3)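 pUC18 diluted to 9 μg/mL in Tris (5 mM, pH 7.4) with 1 mM MgCl2 plus conjugate, equilibrated 1 h at 37 °C. Sample spotted for 5 min on mica pretreated with 10 mM NiCl2, then rinsed and dried under argon. Imaged in air at room temperature by tapping-mode AFM with Si tips at 1–3 Hz.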

The test system of series [8] is Nucleic Acid. Put plainly: Reversible Escherichia coli pUC18 condensation assessed as DNA migration at 250 uM after 1 hr by agarose gel electrophoresis in presence of 200 mM NaCl. Format: nucleic-acid assay.
The nature of series [9]: Cytotoxicity against human T98G cells assessed as cell viability at 250 uM after 24 hrs by MTT assay. Format: cell-based. The following applies: read-out: Activity. A digest of the protocol:
as §2

The test system of series [10] is Nucleic Acid. The series can be described thus: Induction of Escherichia coli pUC18 condensation assessed as retardation of DNA migration at 220 uM after 1 hr by agarose gel electrophoresis in presence of 50 to 400 mM NaCl. Format: nucleic-acid assay.
In series [11] the test system is Nucleic Acid. The series can be described thus: Induction of Escherichia coli pUC18 condensation assessed as diameters of DNA nanoparticles at 150 uM after 1 hr by atomic force microscopy. The series is classed as nucleic-acid assay. A digest of the protocol: as §3
Series [12] concerns Nucleic Acid. The series can be described thus: Reversible Escherichia coli pUC18 condensation assessed as DNA migration at 150 uM after 1 hr by agarose gel electrophoresis in presence of 200 mM NaCl. Format: nucleic-acid assay.
Series [13] has as its system Nucleic Acid. Put plainly: Induction of Escherichia coli pUC18 condensation assessed as retardation of DNA migration at 200 uM after 1 hr by agarose gel electrophoresis. The series is classed as nucleic-acid assay. A digest of the protocol: as §1

Calls of active or inactive are those of the source. The rule behind the calls is not given here. Residues, ends and D or L forms follow the SMILES beside them.

Turning to `COC(=O)CNC(=O)[C@H](CC(C)C)NC(=O)[C@H](C)NC(=O)[C@H](CC(C)C)NC(=O)[C@H](C)NC(=O)[C@H](CC(C)C)NC(=O)CN1CCCNCCCNCCC1` (HELM PEPTIDE1{[O=C(CN1CCCNCCCNCCC1)[*:2]].L.A.L.A.L.G.[CO[*:1]]}$$$$V2.0), the outcome in series [1] was inactive.

On to `COC(=O)[C@@H](NC(=O)[C@H](CC(C)C)NC(=O)[C@H](C)NC(=O)[C@H](CC(C)C)NC(=O)[C@H](C)NC(=O)[C@H](CC(C)C)NC(=O)CN1CCCNCCCNCCC1)C(C)C` (HELM PEPTIDE1{[O=C(CN1CCCNCCCNCCC1)[*:2]].L.A.L.A.L.V.[CO[*:1]]}$$$$V2.0), for which the outcome in [1] was inactive.

As for `COC(=O)[C@H](Cc1ccccc1)NC(=O)[C@H](CC(C)C)NC(=O)[C@H](C)NC(=O)[C@H](CC(C)C)NC(=O)[C@H](C)NC(=O)[C@H](CC(C)C)NC(=O)CN1CCCNCCCNCCC1` (HELM PEPTIDE1{[O=C(CN1CCCNCCCNCCC1)[*:2]].L.A.L.A.L.F.[CO[*:1]]}$$$$V2.0), the Kapp in [2] was 1.4 ×10⁵ /M. The viability at 24 h, 250 µM in series [3] was 83%; in [9] it was 78%. Also, the result in series [4] was inactive. The Activity in [5] is 208 nm; in [7], 20 nm. In addition, the result in [6] and in [8] was Active.

For the molecule `COC(=O)[C@H](C)NC(=O)[C@H](CC(C)C)NC(=O)[C@H](C)NC(=O)[C@H](CC(C)C)NC(=O)[C@H](C)NC(=O)[C@H](CC(C)C)NC(=O)CN1CCCNCCCNCCC1` (HELM PEPTIDE1{[O=C(CN1CCCNCCCNCCC1)[*:2]].L.A.L.A.L.A.[CO[*:1]]}$$$$V2.0), the result in series [1] was inactive.

Regarding `COC(=O)[C@H](Cc1ccc(O)cc1)NC(=O)[C@H](CC(C)C)NC(=O)[C@H](C)NC(=O)[C@H](CC(C)C)NC(=O)[C@H](C)NC(=O)[C@H](CC(C)C)NC(=O)CN1CCCNCCCNCCC1` (HELM PEPTIDE1{[O=C(CN1CCCNCCCNCCC1)[*:2]].L.A.L.A.L.Y.[CO[*:1]]}$$$$V2.0), the result in [1] was inactive.

In the case of `COC(=O)[C@H](CO)NC(=O)[C@H](CC(C)C)NC(=O)[C@H](C)NC(=O)[C@H](CC(C)C)NC(=O)[C@H](C)NC(=O)[C@H](CC(C)C)NC(=O)CN1CCCNCCCNCCC1` (HELM PEPTIDE1{[O=C(CN1CCCNCCCNCCC1)[*:2]].L.A.L.A.L.S.[CO[*:1]]}$$$$V2.0), in series [1], the result was inactive.

For `COC(=O)[C@H](Cc1c[nH]c2ccccc12)NC(=O)[C@H](CC(C)C)NC(=O)[C@H](C)NC(=O)[C@H](CC(C)C)NC(=O)[C@H](C)NC(=O)[C@H](CC(C)C)NC(=O)CN1CCCNCCCNCCC1` (HELM PEPTIDE1{[O=C(CN1CCCNCCCNCCC1)[*:2]].L.A.L.A.L.W.[CO[*:1]]}$$$$V2.0), the Kapp in series [2] is 1.2 ×10⁵ /M. Also, the viability at 24 h, 250 µM amounted to 85% in [3] and 80% in series [9]. Besides, the Activity was found to be 196 nm in [5] and 36 nm in series [7]. Further, the outcome in series [6] and in series [8] was Active. Besides, the outcome in [10] was inactive.

Take `COC(=O)[C@H](CC(C)C)NC(=O)[C@H](CC(C)C)NC(=O)[C@H](C)NC(=O)[C@H](CC(C)C)NC(=O)[C@H](C)NC(=O)[C@H](CC(C)C)NC(=O)CN1CCCNCCCNCCC1` (HELM PEPTIDE1{[O=C(CN1CCCNCCCNCCC1)[*:2]].L.A.L.A.L.L.[CO[*:1]]}$$$$V2.0): the Kapp in [2] is 1.9 ×10⁵ /M. Besides, the Activity in series [11] turned out to be 30 nm; in series [5], 174 nm. Also, the viability at 24 h, 250 µM in [3] came to 97%; in series [9], 96%. The outcome in [4] was inactive. Further, the result in series [12] and in [13] was Active.

For the origin of these results see ChEMBL document CHEMBL2021768, “Syntheses of [12]aneN₃-oligopeptide conjugates as effective DNA condensation agents” (Bioorg Med Chem, 2012).
